Results taken from ChEMBL document CHEMBL1125061, “Antitumor agents. 111. New 4-hydroxylated and 4-halogenated anilino derivatives of 4'-demethylepipodophyllotoxin as potent inhibitors of human DNA topoisomerase II” (1990).

Tests used:
Homo sapiens = species on record: Homo sapiens; assay: Cellular protein-DNA complex formation at 10 uM.; assay type: functional; set-up: reference not given here
[1] = target: T1, DNA topoisomerase II (Homo sapiens) (UniProt P11388+Q02880); assay: Inhibition of DNA topoisomerase II at 100 uM.; assay type: protein assay
How it was run: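 Human DNA topoisomerase II inhibition, tested at 25, 50 and 100 μM. […] The ID₅₀ is set from the degree of inhibition across the three concentrations.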

[2] = In vitro cytotoxicity against KB cells after a 3-day incubation.; assay type: functional; conditions: Homo sapiens, 72 h, read-out: ID50 (the source's name)
How it was run: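 KB cell culture, 3-day incubation with drug; read-out was cell number. ID50 taken as the concentration giving a 50% reduction in cell number.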

[3] = target: T1, DNA topoisomerase II (Homo sapiens); assay: Evaluated for inhibitory activity against DNA topoisomerase II; assay type: protein assay

SMILES | Complex formation (Homo sapiens) [%] | inhibition [1] [%] | IC50 [2] [nM] | ID50 [3] [nM]
COc1cc([C@@H]2c3cc4c(cc3[C@@H](Nc3ccc(Cl)cc3)[C@H]3COC(=O)[C@H]23)OCO4)cc(OC)c1O | 99 | 75 | 220 | 50000
COc1cc([C@@H]2c3cc4c(cc3[C@@H](Nc3ccc(O)cc3)[C@H]3COC(=O)[C@H]23)OCO4)cc(OC)c1OC | 21 | 25 | 590 | –
COc1cc([C@@H]2c3cc4c(cc3[C@@H](Nc3ccccc3Cl)[C@H]3COC(=O)[C@H]23)OCO4)cc(OC)c1O | 32 | 25 | 2340 | –
COc1cc([C@@H]2c3cc4c(cc3[C@@H](Nc3cccc(O)c3)[C@H]3COC(=O)[C@H]23)OCO4)cc(OC)c1O | 290 | > 75 | 450 | 5000
COc1cc([C@@H]2c3cc4c(cc3[C@@H](Nc3ccccc3F)[C@H]3COC(=O)[C@H]23)OCO4)cc(OC)c1O | 121 | 50 | 250 | –
COc1cc([C@@H]2c3cc4c(cc3[C@@H](O[C@@H]3O[C@@H]5CO[C@@H](C)O[C@H]5[C@H](O)[C@H]3O)[C@H]3COC(=O)[C@H]23)OCO4)cc(OC)c1O [ETOPOSIDE] | 100 | 75 | 200 | 50000
COc1cc([C@@H]2c3cc4c(cc3[C@@H](Nc3cccc(Cl)c3)[C@H]3COC(=O)[C@H]23)OCO4)cc(OC)c1O | 51 | 50 | 2290 | –
COc1cc([C@@H]2c3cc4c(cc3[C@@H](Nc3ccc(Br)cc3)[C@H]3COC(=O)[C@H]23)OCO4)cc(OC)c1O | 179 | 50 | 220 | 100000
COc1cc([C@@H]2c3cc4c(cc3[C@@H](Nc3ccccc3O)[C@H]3COC(=O)[C@H]23)OCO4)cc(OC)c1OC | 6 | 25 | 4110 | –
COc1cc([C@@H]2c3cc4c(cc3[C@@H](Nc3ccc(I)cc3)[C@H]3COC(=O)[C@H]23)OCO4)cc(OC)c1O | 64 | 25 | 340 | –
COc1cc([C@@H]2c3cc4c(cc3[C@@H](Nc3cc(F)cc(F)c3)[C@H]3COC(=O)[C@H]23)OCO4)cc(OC)c1O | 115 | 50 | 1080 | 50000
COc1cc([C@@H]2c3cc4c(cc3[C@@H](Nc3ccc(F)cc3)[C@H]3COC(=O)[C@H]23)OCO4)cc(OC)c1O | 213 | > 75 | 240 | 10000
COc1cc([C@@H]2c3cc4c(cc3[C@@H](Nc3cccc(Br)c3)[C@H]3COC(=O)[C@H]23)OCO4)cc(OC)c1O | 62 | 25 | 2360 | –
COc1cc([C@@H]2c3cc4c(cc3[C@@H](Nc3cccc(F)c3)[C@H]3COC(=O)[C@H]23)OCO4)cc(OC)c1O | 158 | 75 | 230 | 50000
COc1cc([C@@H]2c3cc4c(cc3[C@@H](Nc3cccc(O)c3)[C@H]3COC(=O)[C@H]23)OCO4)cc(OC)c1OC | 37 | 25 | 310 | –
COc1cc([C@@H]2c3cc4c(cc3[C@@H](Nc3ccc(O)cc3)[C@H]3COC(=O)[C@H]23)OCO4)cc(OC)c1O | 211 | 75 | 2260 | 25000
COc1cc([C@@H]2c3cc4c(cc3[C@@H](Nc3ccccc3O)[C@H]3COC(=O)[C@H]23)OCO4)cc(OC)c1O | 151 | > 75 | 4540 | 25000
